Results reported in PMC7218746 (Biomacromolecules, 2020).
Ends that are not written are not given here.

How the values were obtained:
[1] = tested on: Metalloprotease (type IV) collagenase from C. histolyticume; test: Kinetics of Pep-NC cleavage by collagenase; type: in vitro ADME; conditions: GPC; for change of molecular weight after incubation with collagenase: collagenase 30 units·mL–1, 24 h
How it was run: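 Polymer at 5 mg·mL–1 in PBS pH 7.4 with 0.9 mM CaCl2 and 0.02% NaN3, held 3 h at 4 °C, then 37 °C. l-Pep-NC incubated with or without type IV collagenase (0.5 units·mL–1); d-Pep-NC with 30 units·mL–1 for 24 h. Timed l-Pep-NC aliquots quenched 1 h with 0.1 M EDTA, dialysed, lyophilised. Mn by GPC (DMF/10 mM LiCl, 65 °C, RI detection, PEG standards).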

[2] = Determination of cloud points of polymers; type: physicochemical; conditions: in PBS; refers to Table 1
[3] = Dynamic light scattering; type: physicochemical; conditions: DLS, 1 mg·mL–1 in PBS pH 7.4, 37 °C, 173° angle; micelles as prepared
[4] = 37 °C, 5 mg·mL–1 polymer in PBS pH 7.4 with 0.9 mM CaCl2

Row | Sequence | change of molecular weight after incubation with collagenase [1, 4] | change of molecular weight in the absence of the enzyme ([1]; 24 h, 37 °C, PBS pH 7.4) | time for cleavage of the peptide block ([1]; collagenase 0.5 units·mL–1, 37 °C, 5 mg·mL–1 polymer in PBS pH 7.4 with 0.9 mM CaCl2) [min] | LCST [2] [°C] | Z-average diameter [3] [nm]
1 | KGPQGIFGQK [D-Pep-NC, (NIPAM-co-HPMA-Cys)-PEG-D-Peptide-PEG-P(NIPAM-co-HPMA-Cys)] | did not change |  |  |  | 
2 | KGPQGIFGQK [L-Pep-NC, P(NIPAM-co-HPMA-Cys)-PEG-peptide-PEG-P(NIPAM-co-HPMA-Cys)] | reduced to half its original molecular weight | No change in the molecular weight | 160 |  | 
3 | KGPQGIFGQK [Pep-NC, P(NIPAM-co-HPMA-Cys)-PEG-peptide-PEG-P(NIPAM-co-HPMA-Cys)] |  |  |  | ~31 | 87 ± 1
